Source: PubChem BioAssay
GAA850 FXN act – increases GAA850 frataxin promoter reporter activity. HEK293 lucGAA850 FXN promoter luciferase reporter, 24 h; percent of 10 µM SAHA response. activation, % at 6 µM. AID 540364. hit rate 0.56% among 360,000;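 active = activation above the average of all compounds screened plus 3 SD, cutoff fixed separately per campaign, cut at about 7.5% in these data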;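 also: 0% = DMSO wells and 100% = 10 µM SAHA wells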
CHOP inhibitor – blocks CHOP induction under ER stress; CHO-K1 CHOP-promoter luciferase, tunicamycin-induced, 15-18 h; inhibition, % at 10 µM; hit rate 3.8% among 220,000; AID 2732;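 active = compounds that reduced the stress-induced luciferase reporter signal by more than about 70% of percent inhibition, limit read from the data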;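 also: 0% = tunicamycin plus vehicle and 100% = wells without tunicamycin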
XBP1 UPR activ – activators of adaptive arm of unfolded protein response (XBP1); CHO-XBP1 luciferase reporter, IRE1-XBP1 UPR activation, luminescence; percent of tunicamycin response, DMSO as zero; activation, % at 20 µM; hit rate 0.33% among 330,000; AID 463104;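 active = versus positive control, 20 µM dose yields 30% or more activation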;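 also: 100% = tunicamycin at 10 µg/mL and 0% = DMSO only wells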
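Material: CHO cell line with stable XBP1 luciferase reporter; buffer or medium: F12 medium containing 10% fetal bovine serum; compound: single point, 20 µM final compound, 1% DMSO; incubation: 6 h treatment, 37 °C; measured by: glow luminescence from Steady-Glo reagent; evaluation: activation, % of tunicamycin; control set: tunicamycin high, DMSO low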
CHOP UPR activ – activators of apoptotic arm of unfolded protein response (CHOP); CHO-CHOP luciferase reporter, UPR activation, luminescence; percent of tunicamycin response over DMSO baseline; activation, % at 10 µM; hit rate 0.34% among 330,000; AID 449763;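 active = at 10 µM dose, activation of 40% or more, normalized to positive control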;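 also: 100% = tunicamycin at 10 µg/mL and 0% = DMSO alone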
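Test system: CHO CHOP reporter cells. Input: 500 CHO-CHOP cells per well. Medium: F12 with 10% FBS. Technique: luciferase luminescence. Measure: percent activation relative to tunicamycin control. Dosing: 10 µM compound, 0.5% DMSO. Timing: 16-18 h cell attachment, then 6 h compound exposure, 37 °C.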
* hit, by the source's call; . = no result shown. This excerpt belongs to a sample that is enriched for hits.

SMILES	GAA850 FXN act	CHOP inhibitor	XBP1 UPR activ	CHOP UPR activ
CCOc1cc(/C=N\NC(=O)c2ccc(NC(=O)C(C)(C)C)cc2)ccc1OC(=O)c1ccc(C)cc1	-1.1	82.8*	4.7	5.8
N#C/C(=C(/O)COC(=O)COc1cccc(Br)c1)c1nc2ccccc2[nH]1	-0.4	74.6*	-2.8	0.8
Cc1ccc(/C=c2\sc3nc(-c4cccnc4)nn3c2=O)cc1	3.8	54.2	.	.
CCN(CCCNC(=O)CCc1nc(-c2ccc(C)cc2)no1)c1cccc(C)c1	0.6	71.5*	-0.9	-0.9
Cc1cccc2nc(-c3ccco3)c(Nc3ccccc3)n12	-0.6	19.9	-3.1	-1.4
CCOC(=O)c1c(C)[nH]c(C(=O)OCCOc2ccc(Cl)cc2)c1C	3.4	72.4*	-0.1	0.0
O=C(CCC(=O)OCCCC(F)(F)C(F)(F)F)Nc1ccc(Cl)cc1Cl	-1.4	80.1*	-3.1	-3.9
COc1cc(/C=C/c2ccc(O)cc2)cc(OC)c1	0.9	-7.3	8.0	5.8
CCOc1ccc(-c2nnc(SCC(=O)Nc3cc(C)on3)o2)cc1	-4.6	77.3*	-3.4	-4.8
Cc1ccc(/C=C/C(=O)c2ccccc(=O)c2O)cc1C	3.8	70.8*	.	.
Cn1c(SCC(=O)Nc2ccccc2)nc2c([nH]c3ccccc32)c1=O	-2.4	10.5	24.1	-1.3
O=C(Nc1cc(Cl)ccc1Cl)C1CC(=O)N(c2ccc(Br)cc2)C1 (centres undefined)	1.0	70.0*	0.1	0.9
CCc1nc(N2CCC(C)CC2)c2oc3ccccc3c2n1	1.7	70.2*	-0.1	2.4
CC(=O)c1c(C)[nH]c(C(=O)OCC(=O)NCc2ccccc2)c1C	-1.4	.	.	.
CCC(=O)c1ccc(Oc2nc3c(c(=O)n(C)c(=O)n3C)n2CC)cc1	-1.1	.	-1.6	0.5
Cc1ccc(C(=O)ONc2ccc(N=O)cc2)cc1	1.7	18.6	-4.0	4.8
COc1ccc2[nH]c3c(c2c1)CCn1c-3nc2ccccc2c1=O	1.7	70.8*	-3.1	1.7
COc1ccc2cc(C#CC3=CC(=O)C[C@H](c4ccc(F)cc4)C3)ccc2c1	-0.3	.	.	.
Nc1cc(=O)[nH]c(SCC(=O)N2N=C(c3ccc4ccccc4c3)CC2c2ccccc2)n1 (centres undefined)	-1.0	86.3*	-0.7	-0.3
CCSc1nc2c([nH]c3ccccc32)c(=O)n1C	0.0	76.8*	-0.5	-1.6
CC(C)Oc1cccc(C(=O)Nc2ccccc2N2CCOCC2)c1	2.8	73.7*	-0.4	0.9
CCOc1cc(/C=N/NC(=O)c2cc(C)[nH]n2)ccc1OC(=O)c1ccc([N+](=O)[O-])cc1	.	78.7*	-0.8	1.6
CC1(C(=O)Nc2ccccc2)CCN1C(=O)C1(c2ccccc2)CC1 (centres undefined)	-1.5	.	.	.
CCOC(=O)C(=Cc1ccc(Br)cc1)C(=O)OCC	-1.4	105.3*	.	.
c1ccc(CCNc2cc(-c3ccc4ccccc4c3)nc3ccnn23)nc1	0.2	.	.	.
SMILES	GAA850 FXN act	CHOP inhibitor	XBP1 UPR activ	CHOP UPR activ
O=c1c2ccccc2[nH]c(=S)n1CCc1ccccc1	2.6	73.2*	4.8	2.4
NC(=O)c1ccccc1NC(=O)NC1CCCCC1	-4.3	11.3	0.7	-0.9
CCCCN(C)c1c(C)nc2ccc(C(=O)NCCOc3ccc(OC)cc3)cn12	0.6	.	.	.
Cc1cc(C)cc(OCC(=O)NCC2CCCO2)c1 (centres undefined)	-11.4	73.2*	-8.2	-7.7
CCOc1ccc(-c2csc(NNC3=NCCCCC3)n2)cc1	3.6	75.0*	5.5	0.0
CC1(C)CC(=O)C=C(c2ccc(-c3cnc4ccccc4c3)cc2)C1=O	-4.7	.	.	.
COc1ccc(Cl)cc1-c1cc(C(=O)NCc2ccccc2)[nH]n1	-0.3	.	.	.
COCCNC(=O)C1(C)Cc2c(-c3cccc(C(F)(F)F)c3)ccnc2O1 (centres undefined)	-3.7	.	.	.
Cc1ccc(NC(=O)CSc2ccc(-c3ccco3)nn2)cc1	0.7	74.4*	-3.1	-0.1
CN(C)CC(=O)c1ccc(-c2ccccc2)cc1	-0.6	26.9	-1.0	-0.6
O=C(C1CCCN1S(=O)(=O)c1ccc(Cl)cc1)N1CCOCC1 (centres undefined)	2.2	73.8*	0.2	-2.5
CC(=O)NCCNc1nc2cc(-c3ccc4c(ccn4C)c3)sc2c(=O)n1C	4.0	.	.	.
Cc1cc2cc(OCc3ccccc3)ccc2n1C	2.8	.	0.3	5.4
CC(C)C[C@H](NC(=O)c1nc[nH]c1C(=O)NCc1ccc(CNC(=O)OC(C)(C)C)cc1)C(=O)OC(C)(C)C	0.2	.	-3.1	0.3
CCC1CSC(Nc2ccc(C(=O)/C=C/c3ccc(Br)cc3)cc2)=N1 (centres undefined)	3.0	89.4*	3.7	2.1
COc1ccc(C(=O)/C=C/Nc2ccc(S(=O)(=O)Nc3cccc(C(C)=O)c3)cc2)cc1	1.7	78.7*	1.4	8.1
O=C(Nc1ccc2c(c1)C(=O)N(CC1CCCO1)C2=O)c1cccc(Br)c1 (centres undefined)	-0.9	73.3*	1.7	2.6
COC(=O)N1CCCCC1c1cc(C(=O)NCc2cccnc2)no1 (centres undefined)	0.9	.	.	.
CC(=O)N1C(=O)C2(NCC(C)N2)c2ccccc21 (centres undefined)	0.5	.	.	.
COc1ccc(-c2ccc(C(=O)Nc3ccc4c(c3)OCO4)c3occc23)c(C)c1	2.3	.	.	.
Clc1ccc(-n2ncc3c(N4CCCCCC4)ncnc32)cc1	-14.0	83.9*	-9.1	-10.2
Nc1n[nH]c(N)c1N=Nc1cccc(F)c1	-0.2	24.4	2.4	3.1
CCOC(=O)C1CCCN(C(=O)C2c3ccccc3Oc3ccccc32)C1 (centres undefined)	1.3	76.3*	1.9	-0.9
Clc1ccc(-c2nnnn2-c2ccc(Cl)c(Cl)c2)cc1Cl	1.5	83.3*	0.1	-2.8
N#CC(c1ccc(N)cc1)C(CC(=O)c1ccccc1)c1ccccc1 (centres undefined)	2.1	.	.	.
SMILES	GAA850 FXN act	CHOP inhibitor	XBP1 UPR activ	CHOP UPR activ
O=C(Cc1ccc(Cl)cc1)Nc1ccccc1Sc1ccccc1	4.5	75.1*	-0.9	2.8
COc1cc2nc(CN(C)Cc3ccc(SC)cc3)[nH]c(=O)c2cc1OC	-0.2	24.9	-1.1	-1.0
CCOC(=O)c1cc(-c2ccc(Cl)cc2)nc2c1c(=O)[nH]c(=O)n2CCOC	3.3	77.7*	0.9	-1.5
COc1ccc(-c2cnc3c(NC=O)cc(-c4ccccc4OC)cn23)cc1OC	-2.6	.	.	.
CCc1nc2ccc(C(=O)Nc3cccc(NS(C)(=O)=O)c3)cn2c1N(C)Cc1nccn1C	1.4	.	.	.
C#CCN(C[C@@H]1[C@@H](OC(=O)NCC2CCCCC2)[C@@H](OC(=O)NCC2CCCCC2)Cn2c(=O)n(CCCCCC)c(=O)n21)S(=O)(=O)c1ccc(C)cc1	0.7	.	.	.
Nc1ccc(-c2nc3c(Cl)cc(N)cc3[nH]2)cc1	-15.6	87.8*	-15.0	-10.4
